In ChEMBL document CHEMBL1126098, “Synthesis and SAR of 6-substituted purine derivatives as novel selective positive inotropes” (J Med Chem, 1992):
Active and inactive are the calls of the source. The rule behind the calls is not given here.

Assays:
[1] = system: Canis familiaris; test: Mean arterial blood pressure in dog after administering ca. 1.875 mg/Kg drug intravenously.; type: functional, Canis lupus familiaris; design: unit not given beside the values
In short: (§1)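 Adult mongrel dogs anesthetized with sodium pentobarbital (45 mg/kg ip) and artificially respired. MAP measured via cannulated femoral artery; HR from cardiotachometer; LV +dP/dtmax via Millar catheter; CF by Walton Brodie strain gauge on right ventricle (baseline tension 100 g). Compound in 10% DMF/saline or HCl salt, infused iv into femoral vein over 5 min per step. Each step given at peak of the prior one; three to four increasing doses. Response expressed as % change from predrug control; n = 1–5 dogs.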

[2] = species on record: Canis familiaris; test: dP/dt max was determined in dog; type: functional, Canis lupus familiaris; design: unit not given beside the values; in short: as §1
[3] = species on record: Mustela putorius furo; test: In vitro changes in contractile force (CF) quantitated by determining the maximal increase in isometric tension by using ferret papillary muscle.; type: functional, tissue-based; conditions: Muscle tissue
In short: (§2)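 Isolated ferret papillary muscle in Tyrode's solution with timolol (1×10^-7 M), equilibrated 2 h. Compound diluted from 1×10^-2 M DMSO stock and added at serially increasing concentrations, up to 10 μM. Isometric tension read 15 min after each addition. Result is maximal increase as % of control tension, from mean of n ≥ 3.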

[4] = system: Canis familiaris; test: Heart rate in dog after administering ca. 1.875 mg/Kg drug intravenously; type: functional, Canis lupus familiaris; in short: as §1
[5] = system: Canis familiaris; test: Cardiac force in dog after administering ca. 1.875 mg/Kg drug intravenously.; type: functional, Canis lupus familiaris; design: unit not given beside the values; in short: as §1
[6] = Relative change in CF was determined by calculating the effective concentration that produced a 50% of maximum increase in tension.; type: functional, Mustela putorius furo
In short: (§3)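 Ferret papillary muscle in Tyrode's solution with timolol (1×10^-7 M); compound given at cumulative serially increasing concentrations, each read at 15 min. EC50 is the concentration giving 50% of that compound's own maximal tension increase. Estimated graphically from mean data, n ≥ 3.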

[7] = system: Canis familiaris; test: Effective dose required to produce 50% increase of cardiac force in dog after administering ca. 1.875 mg/Kg drug intravenously; type: functional; conditions: Canis lupus familiaris, iv; in short: as §1
[8] = Relative change in CF was determined by calculating the effective concentration that produced a 50% of maximum increase in tension; type: functional, Mustela putorius furo; in short: as §3
[9] = In vitro changes in contractile force (CF) quantitated by determining the maximal increase in isometric tension by using ferret papillary muscle; type: functional, Mustela putorius furo, Muscle tissue; in short: as §2
[10] = system: Canis familiaris; test: Dose to produce a 50% increase of CF n dog after administering ca. 1.875 mg/kg drug intra venously; type: functional; conditions: Canis lupus familiaris; in short: as §1
[11] = system: Canis familiaris; test: Cardiac force was determined in dog after administering ca. 1.875 mg/kg drug intra venously; type: functional, Canis lupus familiaris; in short: as §1
[12] = system: Canis familiaris; test: Mean arterial blood pressure determined in dog after administering ca. 1.875 mg/kg drug intra venously; type: functional, Canis lupus familiaris; in short: as §1
[13] = system: Canis familiaris; test: Heart rate determined in dog after administering ca. 1.875 mg/kg drug intra venously; type: functional, Canis lupus familiaris; in short: as §1
[14] = Relative changes in CF was determined by calculating the effective concentration that produced a 50% of maximum increase in tension; type: functional, Mustela putorius furo; in short: as §3

| EC50 [6] | EC50 [8] [nM] | EC50 [14] [nM] | SMILES | MAP [1] | dP/dt max [2] | Max [3] | Heart rate [4] | Cardiac force [5] | ED50 [7] [mg/kg] | Max [9] [%] | ED50 [10] [mg/kg] | Cardiac force [11] | MPA [12] | Heart rate [13] |
| --- | --- | --- | --- | --- | --- | --- | --- | --- | --- | --- | --- | --- | --- | --- |
| Not Active |  |  | OC(COc1ncnc2c1ncn2C1CCCCO1)CN1CCN(C(c2ccc(F)cc2)c2ccc(F)cc2)CC1 (stereo unspecified) | -5 | 38 | inactive | 9 | 34 |  |  |  |  |  |  |
| Not Active |  |  | CCN(CC(O)CN1CCN(C(c2ccc(F)cc2)c2ccc(F)cc2)CC1)c1[nH]cnc2ncnc1-2 (stereo unspecified) | 5 | 16 | inactive | 2 | 13 |  |  |  |  |  |  |
|  | 170 |  | CC(C)(C)C(=O)OC(CSc1[nH]cnc2ncnc1-2)CN1CCN(C(c2ccc(F)cc2)c2ccc(F)cc2)CC1 (stereo unspecified) | -5 | 24 |  | 4 | 12 |  | 43 |  |  |  |  |
| Not Active |  |  | OC(COc1[nH]cnc2ncnc1-2)CN1CCN(C(c2ccc(F)cc2)c2ccc(F)cc2)CC1 (stereo unspecified) | 4 | 58 | inactive | 12 | 80 | 0.72 |  |  |  |  |  |
|  | 700 |  | CC(=O)OC(CSc1[nH]cnc2ncnc1-2)CN1CCN(C(c2ccc(F)cc2)c2ccc(F)cc2)CC1 (stereo unspecified) | -12 | 62 |  | -4 | 145 | 0.3 | 248 |  |  |  |  |
| Not Active |  |  | OC(COc1ncnc2c1ncn2C1CCCCO1)CN1CCN(C(c2ccccc2)c2ccccc2)CC1 (stereo unspecified) | -2 | 13 | inactive | 0 | 24 |  |  |  |  |  |  |
|  |  | 2500 | CC(=O)Oc1ccccc1C(=O)OC(CSc1[nH]cnc2ncnc1-2)CN1CCN(C(c2ccc(F)cc2)c2ccc(F)cc2)CC1 (stereo unspecified) |  | 34 |  |  |  |  | 34 | 1.6 | 56 | 0 | 1 |
|  | 470 |  | OC(CSc1[nH]cnc2ncnc1-2)CN1CCN(C(c2ccc(Br)cc2)c2ccc(Br)cc2)CC1 (stereo unspecified) | 11 | 108 |  | -2 | 148 | 0.31 | 64 |  |  |  |  |

The next lines start with the compound.

| SMILES | EC50 [6] | EC50 [8] [nM] | EC50 [14] [nM] | MAP [1] | dP/dt max [2] | Max [3] | Heart rate [4] | Cardiac force [5] | ED50 [7] [mg/kg] | Max [9] [%] | ED50 [10] [mg/kg] | Cardiac force [11] | MPA [12] | Heart rate [13] |
| --- | --- | --- | --- | --- | --- | --- | --- | --- | --- | --- | --- | --- | --- | --- |
| OC(CSc1[nH]cnc2ncnc1-2)CN1CCN(C(c2ccccc2)c2ccccc2)CC1 (stereo unspecified) |  | 1100 |  | -12 | 60 |  | -1 | 86 | 0.63 | 249 |  |  |  |  |
| OC(CSc1[nH]cnc2ncnc1-2)CN1CCN(Cc2ccccc2)CC1 (stereo unspecified) | Not Active |  |  | 1 | 34 | inactive | 0 | 30 |  |  |  |  |  |  |
| N#Cc1cc2c(OCC(O)CN3CCN(C(c4ccccc4)c4ccccc4)CC3)cccc2[nH]1 (stereo unspecified) |  | 500 |  | -21 | 88 |  | -12 | 98 | 0.43 | 131 |  |  |  |  |
| OC(CSc1[nH]cnc2ncnc1-2)CN1CCN(C(c2ccccc2)c2ccc(Cl)cc2)CC1 (stereo unspecified) |  | 440 |  | 2 | 75 |  | -4 | 100 | 0.49 | 242 |  |  |  |  |
| OC(COc1[nH]cnc2ncnc1-2)CN1CCN(C(c2ccccc2)c2ccccc2)CC1 (stereo unspecified) | Not Active |  |  | 4 | 37 | inactive | 2 | 69 | 0.9 |  |  |  |  |  |
| OC(CSc1[nH]cnc2ncnc1-2)CN1CCN(C(c2ccccc2)(c2ccccc2)c2ccccc2)CC1 (stereo unspecified) | Not Active |  |  | -14 | 23 | inactive | 4 | 22 |  |  |  |  |  |  |
| Cc1nc(SCC(O)CN2CCN(C(c3ccc(F)cc3)c3ccc(F)cc3)CC2)c2[nH]cnc2n1 (stereo unspecified) |  |  |  | 1 | 17 |  | 1 | 23 |  |  |  |  |  |  |
